# M1 agonist: activates the M1 muscarinic receptor | CHO-M1 cells, Fluo-4 calcium fluorescence, agonist mode; active compounds read high | B-score at 10 µM | hit rate 3% among 64,000;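 active = fluorescence rise, raw or as B-score row- and column-corrected plate score, outside the 99.7% band of its plate's samples, either direction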
# S1P1 ag-PAM: agonists and agonism potentiators of human S1P1 receptor; P21453; S1P1 CRE-bla cells, forskolin, beta-lactamase FRET, potentiator mode; S1P1 agonist co-added at EC20, 2 nM; 100% = saturating reference agonist, 0% = basal; activation, % at 9.5 µM; hit rate 0.57% among 56,000; AID 449;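 active = activation above a cutoff set at the mean activation of all tested compounds plus 3 SD, cut at about 54% in these data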;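 note: forskolin at 4 µM as EC80 and the EC20 agonist is SEW2871; 100% = SEW2871 at its EC100 plus forskolin at EC80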
# Target sequence (P21453 whole entry, looked up): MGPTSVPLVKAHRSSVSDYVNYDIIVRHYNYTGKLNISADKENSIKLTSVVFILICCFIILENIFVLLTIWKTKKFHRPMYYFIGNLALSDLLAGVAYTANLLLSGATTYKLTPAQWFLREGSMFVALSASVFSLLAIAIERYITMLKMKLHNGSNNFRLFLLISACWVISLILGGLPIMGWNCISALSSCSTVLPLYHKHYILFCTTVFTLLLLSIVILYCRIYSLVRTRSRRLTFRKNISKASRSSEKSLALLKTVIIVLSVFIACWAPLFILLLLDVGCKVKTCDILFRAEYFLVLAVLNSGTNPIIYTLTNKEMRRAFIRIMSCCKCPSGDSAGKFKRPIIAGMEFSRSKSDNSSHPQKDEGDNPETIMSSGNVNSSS
# S1P3 ag: agonists of human S1P3 receptor; activation, % at 4.5 µM; AID 373; hit rate 0.1% among 60,000; Q99500; S1P3 NFAT-BLA reporter cells, agonism, FRET ratio; relative to 1 µM S1P, basal subtracted;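 active = activation above the screen-wide mean plus 3 SD, cut at about 4.5% in these data, passing the limit was not always enough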
#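 Measure – % activation relative to 1 µM S1P (100%), per plate · System – stable CHO line with human S1P3, Gα16, NFAT-BLA reporter · Timing – cells plated overnight, compound 4 h 37 °C, substrate 2 h RT · Technique – fluorescent BLA substrate, ex 405 nm, em 460/535 nm ratio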
# D1 allo mod: allosteric modulators of human D1 dopamine receptor | P21728 | HEK293 D1, CRE-luciferase, dopamine EC30 potentiation; actives deviate in either direction | B-score at 10 µM | hit rate 5.9% among 58,000;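 active = luminescence count or its row- and column-corrected plate score outside the 99.7% band of the plate's sample wells, on either side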
# TNAP act mid DEA: human TNAP activation, intermediate phosphate acceptor; purified TNAP, CDP-star luminescence, 100 mM DEA, 30 min; active compounds read high; scale: 0 levamisole-inhibited, 1 vehicle-only enzyme; activation factor at 20 µM; 64,000 tested, under 10 active; AID 813;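 active = activation factor of at least 2 at 20 µM, relative to controls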
# M1 antag: M1 muscarinic receptor (rat) antagonism; CHO-M1 cells, Fluo-4 calcium, ACh EC80 antagonist mode; active compounds read low; P08482; hit rate 3.4% among 64,000; AID 628; B-score at 10 µM;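 active = calcium fluorescence response, raw or row-and-column corrected B-score, differing from the plate sample mean either way at a set confidence level, mostly lower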
# D1 mod confirm: D1 receptor (human) allosteric modulation, confirmed | luminescence at 10 µM | shares compounds with D1 allo mod | AID 642 | HEK293 D1 CRE-luciferase, dopamine EC30 potentiation; active compounds read high | hit rate 88% among 2,200;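 active = luminescence in either of two replicates above the same-plate mean plus 3 SD of the low-dose dopamine control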
# D1 no dopamine: secondary test of D1 modulators: activity without dopamine. shares compounds with D1 allo mod. HEK293 D1 CRE-luciferase, luminescence, no dopamine; active compounds read high. luminescence at 10 µM. hit rate 0.8% among 1,900. AID 646; in the data active = luminescence above about 3900
# Isoprot counter: isoproterenol response counter-screen activity for D1 modulators. shares compounds with D1 allo mod. HEK293 D1 CRE-luciferase, isoproterenol EC30 counter-screen; active compounds read high. luminescence at 10 µM. hit rate 63% among 2,200. AID 647;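 active = luminescence in either replicate above plate mean of wells with a partly effective reference agonist dose plus 3 SD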;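 note: isoproterenol raises cAMP through native beta-adrenoceptor Gs so signal bypasses D1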
# * = called active by the depositor; · = not tested or not shown. Only some compounds are listed: those with a hit (about 11% of all), similar ones and a draw of the others.
SMILES,M1 agonist,S1P1 ag-PAM,S1P3 ag,D1 allo mod,TNAP act mid DEA,M1 antag,D1 mod confirm,D1 no dopamine,Isoprot counter
CCOC(=O)c1cnc(-n2nc(C)cc2C)nc1Nc1cccc(C(=O)O)c1,0.172,7.8,-1.3,4.34*,0.9,0.0228,9100*,1376,2968
CC(C)Cn1c(N)c(C(=O)COC(=O)c2ccc3c(c2)OCCO3)c(=O)n(C)c1=O,3.25,13.3,-0.5,-0.0126,0.9,-0.615,·,·,·
COc1ccc(CCNC(=O)c2cnc3scc(C)n3c2=O)cc1OC,-1.73,-24.4,-1.3,39.9*,0.8,-0.773,17580*,1900,15724*
CCOC(=O)c1cc2c(ccn2C)n1CC(=O)N1CCN(c2ccccc2OC)CC1,0.0839,2.5,-0.8,-2.39,0.9,-0.253,·,·,·
c1ccc(-c2nn3nnnc3c3ccccc23)cc1,0.36,-35.4,0.5,11.8*,0.9,-0.0538,13348*,1552,3684*
COc1ccc(-c2csc(/C(C#N)=C(\O)CSc3nccn3C)n2)cc1OC,1.14,-21.1,0.5,18.8*,0.9,0.952,18552*,1616,3944*
CCOC(=O)c1nn(-c2ccccc2)c(=O)c2c(N)scc12,-0.379,·,·,6.25*,0.9,0.334,16104*,1620,3536*
Cc1cc(C)c(C#N)c(SCc2ccc(C#N)cc2)n1,1.31,-2.3,-1.0,7.4*,0.8,-1.04,7996*,1632,2780
CCOc1ccc(N2CC(C(=O)OC)CC2=O)cc1 (stereo not given),0.00908,·,-1.1,0.0335,1,0.0738,·,·,·
O=C(NCc1ccc2c(c1)OCO2)C1CCC(CNS(=O)(=O)c2ccccc2)CC1 (stereo not given),-0.257,-1.8,-1.2,-1.37,0.9,0.03,·,·,·
C=CCN1C(=O)CN=C1Nc1cc(C)ccc1C,-0.939,1.8,0.5,-0.463,0.9,-0.959,·,·,·
COC(=O)C1=[N+]([O-])OC(C(=O)OC)C1c1c[nH]c2ccccc12 (stereo not given),-0.662,2.5,-0.9,4.22*,0.9,-0.0129,5864,1700,2284
C/C(Cl)=C\Cn1c(N2CCCC2)nc2c1c(=O)[nH]c(=O)n2C,-0.294,-19.1,-0.2,10.5*,0.9,0.258,16008*,2192,4536*
CCC(C)NC(=O)CSC1=Nc2ccccc2C2=NC(CC(=O)NCc3ccccc3)C(=O)N12 (stereo not given),0.361,-21.4,0.3,0.163,0.9,0.448,·,·,·
Cc1cc(C)c2c(CC(=O)Nc3nccs3)coc2c1,-0.125,-16.0,-0.7,-0.293,1,0.478,·,·,·
c1ccc(Cn2nnc3c(N4CCCCCC4)ncnc32)cc1,0.0939,-29.4,-0.1,6.37*,0.9,-0.195,7556*,1448,3604*
Cc1c(NC(=O)CSc2ccccc2C(=O)Nc2cccnc2)c(=O)n(-c2ccccc2)n1C,0.34,-33.4,0.4,-0.202,0.9,-0.0829,·,·,·
COc1cc2c(cc1OC)C1=C(C#N)CCC(=O)N1CC2,0.0522,·,0.7,13.1*,·,0.537,16416*,1868,9696*
O=C(c1ccccc1)c1nc[nH]c1C(=O)Nc1ccccn1,0.644,-52.1,0.6,4.58*,1,-0.417,9124*,2104,2788
O=c1cc(CN2CCC3(CC2)OCCO3)c2c(ccc3ccccc32)o1,-0.0796,3.3,-1.3,5.35*,0.8,-0.0215,13160*,1728,3368*
COc1cc(NS(C)(=O)=O)c(OC)cc1NC(=O)c1cccc(F)c1,-0.64,-7.8,-0.6,-0.00689,0.9,1.73,·,·,·
COc1cc2cc(C)c(SCC(=O)N3CCOCC3)nc2cc1OC,1.08,-9.0,-1.1,5.74*,0.9,-0.107,10104*,1624,4500*
N#Cc1c(N)nc(SCc2ccccc2)c(C#N)c1-c1ccco1,-0.642,-44.8,0.7,4.25*,0.9,0.348,9744*,1440,4144*
CCc1[nH]nc2c1C1(CCN(C(=O)c3ccccc3)CC1)C(C#N)=C(N)O2,0.392,·,0.9,0.627,0.9,0.288,·,·,·
CCN(CC(=O)Nc1c(C(=O)OC)[nH]c2ccccc12)c1ccc2c(c1)OCO2,1.81,-5.4,0.9,8.27*,0.8,0.804,11912*,1772,4496*
SMILES,M1 agonist,S1P1 ag-PAM,S1P3 ag,D1 allo mod,TNAP act mid DEA,M1 antag,D1 mod confirm,D1 no dopamine,Isoprot counter
COc1ccc(C(=O)NCc2cn3c(C)csc3n2)cc1OC,0.349,-14.9,9.2,8.31*,·,-0.166,15440*,1644,4060*
CCOC(=O)c1c(NC(=O)c2ccn(CC)n2)sc2c1CCCC2,-0.742,-3.6,-0.9,1.43,0.9,0.00137,·,·,·
Nc1c(NCCC2=CCCCC2)c(=O)[nH]c(=O)n1Cc1ccccc1,-0.65,-19.9,0.2,·,1,-0.00988,·,·,·
CCN(CC)C(=O)c1cn(CC)c(=O)c2cc(OC)c(OC)cc12,-0.732,·,·,0.308,0.9,0.00368,·,·,·
CCn1cc(Br)c(C(=O)Nc2cccc(SC)c2)n1,-0.00538,4.2,-1.0,-0.484,0.9,-0.048,·,·,·
CC1CCN(C(=O)Cn2cc3c(n2)CCCC3)CC1,-0.162,-12.4,-1.2,0.126,0.9,0.47,·,·,·
CC(=O)C1=C(O)C(=O)N(CCc2c[nH]c3ccccc23)C1c1ccc(O)cc1 (stereo not given),-0.186,-13.7,-0.9,-0.23,0.9,0.305,·,·,·
COc1cc(C(=O)Nc2ccc(-c3nc4cc(C)ccc4o3)c(O)c2)cc(OC)c1OC,0.999,-20.2,-1.3,3.12*,1,-0.00588,5096,·,2580
COc1ccc(CN(Cc2cccnc2)S(=O)(=O)c2ccc(-n3cnnn3)c(C)c2)cc1OC,-0.0402,8.4,-0.8,3.7*,0.9,-0.369,7956*,1480,2736
N#Cc1nc(Cc2ccccc2)oc1NCc1ccccc1Cl,0.213,·,-1.0,11.7*,0.8,-1.64,11100*,1556,4116*
CC(=O)c1nn(-c2cccc(Cl)c2)cc1C(=O)c1ccco1,-0.0484,-47.8,-1.0,4.26*,0.9,-0.474,12508*,1716,3036
O=S(=O)(c1ccc2c(c1)OCCO2)N1CCN(c2nc3ccccc3s2)CC1,0.294,11.1,-0.2,0.151,1,-0.031,·,·,·
CCOC(=O)c1n[nH]c2ccccc12,0.949,1.2,-1.6,·,0.6,0.264,·,·,·
Cc1ccc(S(=O)(=O)NC2=NCN(Cc3cccnc3)CN2)cc1,1.06,-15.0,-0.8,-0.394,0.9,0.43,·,·,·
COCCNc1oc(-c2ccc(C)cc2)nc1C#N,-0.29,6.1,-1.9,5.06*,0.9,0.281,5796*,1872,2756
